Assay results from paper PMC2973230 (Biochemical Journal, 2010).

Legend:
[1] = target: T1, OgOGA (Oceanicola granulosus OGA) (Oceanicola granulosus, UniProt Q2CEE3); test: Inhibition of OgOGA by OGA inhibitors, 4MU-GlcNAc substrate; assay type: biochemical
Procedure, shortened: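 OgOGA was a GST fusion expressed in E. coli and purified by affinity, anion-exchange and size-exclusion steps. Activity was measured in 25 mM Tris/HCl pH 7.5 with 0.1 mg/ml BSA and 2% DMSO at 37 °C. 4MU-GlcNAc was used at its Km for 20 min, with fluorescence read at ex 360/em 460 nm. Run in triplicate.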

[2] = target: T1, OgOGA (Oceanicola granulosus OGA); test: Enzymatic deglycosylation of glycopeptide monitored by LC-MS; assay type: biochemical; settings: detected by LC-MS; 785 Da to 582 Da
Procedure, shortened: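 OgOGA expressed in E. coli as a GST fusion from a gene cloned from genomic DNA, then purified by affinity, anion-exchange and size-exclusion chromatography. Glycopeptide loss of GlcNAc followed by LC–MS: reversed-phase C18 HPLC with diode-array UV detection, coupled to a high-resolution TOF mass spectrometer.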

T1 sequence (Q2CEE3 whole entry, the tested form may be a part): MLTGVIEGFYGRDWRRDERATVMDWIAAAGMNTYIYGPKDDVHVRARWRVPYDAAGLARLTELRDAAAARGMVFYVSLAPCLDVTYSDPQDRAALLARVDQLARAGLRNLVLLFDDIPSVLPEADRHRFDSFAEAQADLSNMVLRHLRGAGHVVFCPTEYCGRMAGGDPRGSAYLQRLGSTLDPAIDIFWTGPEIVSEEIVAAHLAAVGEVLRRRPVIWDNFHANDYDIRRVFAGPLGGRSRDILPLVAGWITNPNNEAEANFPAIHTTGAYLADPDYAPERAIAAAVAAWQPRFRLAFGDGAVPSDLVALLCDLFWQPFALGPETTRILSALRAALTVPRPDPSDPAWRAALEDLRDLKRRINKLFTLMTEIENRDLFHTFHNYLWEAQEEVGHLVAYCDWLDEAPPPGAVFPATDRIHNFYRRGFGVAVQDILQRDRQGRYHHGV

Compound	IC50 [1] [µM]	Deglycosylation of glycopeptide by OgOGA [2]
CC(=O)N[C@H]1/C(=N/OC(=O)Nc2ccccc2)O[C@H](CO)[C@@H](O)[C@@H]1O [PUGNAc, O-(2-acetamido-2-deoxy-D-glucopyranosylidene)amino-N-phenylcarbamate]	11	–
Ac-VAHS(-β-O-GlcNAc)GA-NH2	–	quantitatively deglycosylate
